One block for each compound: values may come before it.
Experiments:
[1] = molecular target: T1, Alpha-1 adrenergic receptor (Mus musculus, UniProt P97714+P97717+P97718); assay: Displacement of [3H]prazosin from alpha1 adrenoceptor in C57BL/6 mouse hippocampal homogenates after 40 mins by liquid scintillation counting method
T1 sequence (P97714 whole entry): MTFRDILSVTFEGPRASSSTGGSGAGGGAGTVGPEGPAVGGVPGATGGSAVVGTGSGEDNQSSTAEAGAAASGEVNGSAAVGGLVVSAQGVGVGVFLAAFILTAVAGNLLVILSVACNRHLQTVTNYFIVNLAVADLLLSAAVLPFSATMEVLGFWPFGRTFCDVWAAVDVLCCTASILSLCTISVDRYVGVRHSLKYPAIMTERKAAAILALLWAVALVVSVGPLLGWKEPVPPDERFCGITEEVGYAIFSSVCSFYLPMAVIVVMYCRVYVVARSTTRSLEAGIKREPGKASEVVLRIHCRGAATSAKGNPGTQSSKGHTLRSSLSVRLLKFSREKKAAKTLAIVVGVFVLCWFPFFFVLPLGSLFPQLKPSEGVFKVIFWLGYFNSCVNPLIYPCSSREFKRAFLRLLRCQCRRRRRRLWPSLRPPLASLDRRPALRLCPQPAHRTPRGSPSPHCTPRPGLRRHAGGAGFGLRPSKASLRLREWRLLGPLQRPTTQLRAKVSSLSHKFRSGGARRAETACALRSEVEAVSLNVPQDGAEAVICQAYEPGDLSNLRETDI
T1 sequence (P97717 whole entry): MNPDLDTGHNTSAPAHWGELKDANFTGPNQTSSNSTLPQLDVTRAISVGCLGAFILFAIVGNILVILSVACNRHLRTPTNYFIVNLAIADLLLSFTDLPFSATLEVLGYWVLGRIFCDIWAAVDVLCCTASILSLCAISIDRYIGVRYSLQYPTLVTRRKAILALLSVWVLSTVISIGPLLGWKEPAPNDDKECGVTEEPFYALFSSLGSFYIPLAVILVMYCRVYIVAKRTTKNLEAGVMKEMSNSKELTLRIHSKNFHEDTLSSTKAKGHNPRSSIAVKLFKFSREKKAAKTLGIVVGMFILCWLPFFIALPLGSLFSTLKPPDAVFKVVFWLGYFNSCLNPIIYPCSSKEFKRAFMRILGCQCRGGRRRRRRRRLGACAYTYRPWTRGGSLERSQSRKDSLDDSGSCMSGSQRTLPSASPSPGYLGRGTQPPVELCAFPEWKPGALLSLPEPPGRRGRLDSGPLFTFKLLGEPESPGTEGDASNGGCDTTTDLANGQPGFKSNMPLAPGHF
T1 sequence (P97718 whole entry): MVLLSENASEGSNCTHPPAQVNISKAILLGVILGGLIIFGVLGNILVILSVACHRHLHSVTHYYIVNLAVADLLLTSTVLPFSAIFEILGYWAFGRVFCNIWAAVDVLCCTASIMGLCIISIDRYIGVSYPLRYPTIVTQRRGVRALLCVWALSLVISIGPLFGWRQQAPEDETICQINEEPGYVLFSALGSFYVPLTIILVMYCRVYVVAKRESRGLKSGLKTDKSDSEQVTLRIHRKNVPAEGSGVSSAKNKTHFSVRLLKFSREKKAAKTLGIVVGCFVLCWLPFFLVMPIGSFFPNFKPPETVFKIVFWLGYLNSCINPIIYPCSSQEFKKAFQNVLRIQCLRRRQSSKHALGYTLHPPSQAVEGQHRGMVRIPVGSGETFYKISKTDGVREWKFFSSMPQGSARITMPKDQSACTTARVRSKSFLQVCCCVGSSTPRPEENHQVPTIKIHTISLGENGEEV
Procedure, shortened: (§1)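 Mouse hippocampal homogenate incubated with 1.5 nM [³H]prazosin and competing ligand across a concentration series. Bound radioligand was expressed as displacement relative to control. IC₅₀ was obtained from non-linear regression fitting of concentration-effect curves, and curve fits were compared with tamsulosin.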

alpha1 adrenoceptor [2] = molecular target: T2, alpha1 adrenoceptor (Mus musculus, UniProt P97714+P97717+P97718); assay: Displacement of [3H]prazosin from alpha1 adrenoceptor in C57BL/6 mouse hippocampal homogenates assessed as remaining receptor bound [3H]prazosin levels at 0.0001 uM after 40 mins by liquid scintillation counting method relative to control; settings: probe [3H]prazosin, read-out: Activity; procedure, shortened: as §1
T2 sequence (P97714 whole entry): T1 sequence (P97714 whole entry)
T2 sequence (P97717 whole entry): T1 sequence (P97717 whole entry)
T2 sequence (P97718 whole entry): T1 sequence (P97718 whole entry)

alpha1 adrenoceptor [3] = molecular target: T2, alpha1 adrenoceptor; assay: Displacement of [3H]prazosin from alpha1 adrenoceptor in C57BL/6 mouse hippocampal homogenates assessed as remaining receptor bound [3H]prazosin levels at 0.001 uM after 40 mins by liquid scintillation counting method relative to control; settings: probe [3H]prazosin, read-out: Activity; procedure, shortened: as §1
alpha1 adrenoceptor [4] = molecular target: T2, alpha1 adrenoceptor; assay: Displacement of [3H]prazosin from alpha1 adrenoceptor in C57BL/6 mouse hippocampal homogenates assessed as remaining receptor bound [3H]prazosin levels at 0.01 uM after 40 mins by liquid scintillation counting method relative to control; settings: probe [3H]prazosin, read-out: Activity; procedure, shortened: as §1
alpha1 adrenoceptor [5] = molecular target: T2, alpha1 adrenoceptor; assay: Displacement of [3H]prazosin from alpha1 adrenoceptor in C57BL/6 mouse hippocampal homogenates assessed as remaining receptor bound [3H]prazosin levels at 0.1 uM after 40 mins by liquid scintillation counting method relative to control; settings: probe [3H]prazosin, read-out: Activity; procedure, shortened: as §1
alpha1 adrenoceptor [6] = molecular target: T2, alpha1 adrenoceptor; assay: Displacement of [3H]prazosin from alpha1 adrenoceptor in C57BL/6 mouse hippocampal homogenates assessed as remaining receptor bound [3H]prazosin levels at 1 uM after 40 mins by liquid scintillation counting method relative to control; settings: probe [3H]prazosin, read-out: Activity; procedure, shortened: as §1
alpha1 adrenoceptor [7] = molecular target: T2, alpha1 adrenoceptor; assay: Displacement of [3H]prazosin from alpha1 adrenoceptor in C57BL/6 mouse hippocampal homogenates assessed as remaining receptor bound [3H]prazosin levels at 10 uM after 40 mins by liquid scintillation counting method relative to control; settings: probe [3H]prazosin, read-out: Activity; procedure, shortened: as §1
alpha1 adrenoceptor [8] = molecular target: T2, alpha1 adrenoceptor; assay: Displacement of [3H]prazosin from alpha1 adrenoceptor in C57BL/6 mouse hippocampal homogenates assessed as remaining receptor bound [3H]prazosin levels at 100 uM after 40 mins by liquid scintillation counting method relative to control; settings: probe [3H]prazosin, read-out: Activity; procedure, shortened: as §1
Mus musculus [9] = assay: Anti-depressant-like activity in mouse assessed as time spent immobile at 0.1 mg/kg, ip administered 60 mins prior to testing measured for 6 mins by tail suspension test (reference value: 186.9 +/- 13.2 secs); assay type: functional
Mus musculus [10] = assay: Anti-depressant-like activity in mouse assessed as time spent immobile at 1 mg/kg, ip administered 60 mins prior to testing measured for 6 mins by tail suspension test (reference value: 186.9 +/- 13.2 secs); assay type: functional
Mus musculus [11] = assay: Anti-depressant-like activity in mouse assessed as time spent immobile at 3.2 mg/kg, ip administered 60 mins prior to testing measured for 6 mins by tail suspension test (reference value: 186.9 +/- 13.2 secs); assay type: functional
Mus musculus [12] = assay: Toxicity in mouse assessed as suppression of locomotion at 1 mg/kg, ip measured for 5 mins; assay type: organism-based; settings: in vivo
Mus musculus [13] = assay: Toxicity in mouse assessed as suppression of locomotion at 10 mg/kg, ip measured for 5 mins; assay type: organism-based; settings: in vivo
Mus musculus [14] = assay: Toxicity in mouse assessed as suppression of locomotion at 0.1 mg/kg, ip measured for 5 mins; assay type: organism-based; settings: in vivo
Mus musculus [15] = assay: Toxicity in mouse assessed as mortality at 10 mg/kg, ip measured for 5 mins; assay type: organism-based; settings: in vivo
Procedure, shortened: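 Mice were given an intraperitoneal injection of the compound, with D-22 dosed over 0.01–10.0 mg/kg and analogues at equivalent doses. Each mouse was placed at once in an infrared beam-break activity chamber. Beam breaks were counted per 5 min period over a four-hour session, and deaths at the 10 mg/kg dose were recorded in the locomotor dose groups.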

Compound: CC(C)[n+]1ccc(/C=C2/C=Cc3ccccc3N2C)c2ccccc21.O=C([O-])C(F)(F)F
- IC50 [1]: 1066 nM
- activity at 40 min, 0.0001 µM (alpha1 adrenoceptor [2]): 100%
- activity at 40 min, 0.001 µM (alpha1 adrenoceptor [3]): 100%
- activity at 40 min, 0.01 µM (alpha1 adrenoceptor [4]): 97.3%
- activity at 40 min, 0.1 µM (alpha1 adrenoceptor [5]): 89.7%
- activity at 40 min, 1 µM (alpha1 adrenoceptor [6]): 52.3%
- activity at 40 min, 10 µM (alpha1 adrenoceptor [7]): 6.7%
- activity at 40 min, 100 µM (alpha1 adrenoceptor [8]): 3.3%
- Time (Mus musculus [9]): 198.3 s
- Time (Mus musculus [10]): 152.8 s
- Time (Mus musculus [11]): 170.3 s
- Activity (Mus musculus [12]): Non-Toxic
- Activity (Mus musculus [13]): Toxic
- Activity (Mus musculus [14]): Non-Toxic

Compound: CCN1/C(=C/c2ccc3cc(Br)ccc3[n+]2CC)C=Cc2ccccc21.[I-]
- activity at 40 min, 0.001 µM (alpha1 adrenoceptor [3]): 100%
- activity at 40 min, 0.01 µM (alpha1 adrenoceptor [4]): 102%
- activity at 40 min, 0.1 µM (alpha1 adrenoceptor [5]): 67.7%
- activity at 40 min, 1 µM (alpha1 adrenoceptor [6]): 43.3%
- activity at 40 min, 10 µM (alpha1 adrenoceptor [7]): 1.3%
- activity at 40 min, 100 µM (alpha1 adrenoceptor [8]): 0%
- Time (Mus musculus [9]): 171.3 s
- Time (Mus musculus [10]): 190 s
- Time (Mus musculus [11]): 179 s
- Activity (Mus musculus [12]): Non-Toxic
- Activity (Mus musculus [13]): Toxic
- Activity (Mus musculus [14]): Non-Toxic
- Activity (Mus musculus [15]): Toxic

Compound: CCN1/C(=C/c2ccc3cc(OC)ccc3[n+]2CC)C=Cc2ccccc21.[I-]
- activity at 40 min, 0.001 µM (alpha1 adrenoceptor [3]): 100%
- activity at 40 min, 0.01 µM (alpha1 adrenoceptor [4]): 97%
- activity at 40 min, 0.1 µM (alpha1 adrenoceptor [5]): 81%
- activity at 40 min, 1 µM (alpha1 adrenoceptor [6]): 23%
- activity at 40 min, 10 µM (alpha1 adrenoceptor [7]): 1.7%
- activity at 40 min, 100 µM (alpha1 adrenoceptor [8]): 1.3%
- Time (Mus musculus [9]): 167.2 s
- Time (Mus musculus [10]): 135.7 s
- Time (Mus musculus [11]): 203.1 s
- Activity (Mus musculus [12]): Non-Toxic
- Activity (Mus musculus [13]): Toxic
- Activity (Mus musculus [14]): Non-Toxic
- Activity (Mus musculus [15]): Toxic

- IC50 [1]: 577 nM
Compound: CCN1/C(=C/c2ccc3cc(Cl)ccc3[n+]2CC)C=Cc2ccccc21.[I-]
- Time (Mus musculus [9]): 189.2 s
- Time (Mus musculus [10]): 189.3 s
- Time (Mus musculus [11]): 140.4 s
- Activity (Mus musculus [12]): Non-Toxic
- Activity (Mus musculus [13]): Toxic
- Activity (Mus musculus [14]): Non-Toxic

Compound: CN1/C(=C\c2cc[n+](C)c3ccccc23)C=Cc2ccccc21.O=C([O-])C(F)(F)F
- Time (Mus musculus [9]): 200.8 s
- Time (Mus musculus [10]): 165.3 s
- Time (Mus musculus [11]): 150 s
- Activity (Mus musculus [12]): Non-Toxic
- Activity (Mus musculus [13]): Toxic
- Activity (Mus musculus [14]): Non-Toxic
- Activity (Mus musculus [15]): Toxic

Source: ChEMBL document CHEMBL4118073, “Evaluation of the antidepressant therapeutic potential of isocyanine and pseudoisocyanine analogues of the organic cation decynium-22” (Eur J Med Chem, 2017)
